In data set [1] the test system is OVCAR-3. The data set is described as follows: Cytotoxicity against human OVCAR-3 cells assessed as reduction in cell viability measured after 48 hrs by CCK-8 assay. It is filed as functional, cell-based. To be noted: OVCAR-3, 48 h. In outline: (§1)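 CCK-8 viability: cells grown in RPMI-1640 with 10% FBS, 1×10^4 per well, attached 24 h, then medium replaced with fresh medium containing a range of compound concentrations for 48 h at 37 °C, 5% CO2. CCK-8 added 3 h, absorbance 450 nm; vehicle control set as 100%. IC50 by nonlinear regression, mean ± SD, at least two experiments in triplicate.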

Data set [2] deals with MCF7. The data set is described as follows: Cytotoxicity against human MCF7 cells assessed as reduction in cell viability measured after 48 hrs by CCK-8 assay. It is filed as functional, cell-based. To be noted: MCF7, 48 h. In outline:
as §1
In general terms: Formazan colour is commonly taken as a measure of viable cells.

In data set [3] the test system is PC-3. The experiment in a line: Induction of nitric oxide production in human PC-3 cells assessed as nitrite level at 100 uM measured after 12 to 48 hrs by Griess assay. Format: functional. To be noted: time 12-48 hrs. Put shortly:
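PC3 cells were seeded at 1×10^4 per well and grown 24 h, then moved to serum-free RPMI with 100 μM compound for 12, 24 or 48 h at 37 °C. Supernatant was mixed with 1% sulfanilamide in 2.5% H3PO4 (10 min, dark), then 0.1% NED (10 min, 37 °C), and A540 was read. Nitrite was calculated from a NaNO2 curve (0–100 μM). Controls were DMSO and SNP 100 μM. Data from ≥3 independent experiments in triplicate, mean ± SD.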
For orientation: Griess reagent forms a coloured azo dye with nitrite.

Data set [4] is described as follows: Selectivity index, ratio of IC50 for cytotoxicity against human MCF-10A cells to IC50 for cytotoxicity against human MCF7 cells. Format: toxicity, cell-based. To be noted: MCF-10A cells versus MCF7 cells, read-out: Ratio IC50. Put shortly:
(§2)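 CCK-8 was added for 3 h and A450 read, with vehicle set as 100% viability. IC50 was fitted by nonlinear regression from ≥2 experiments in triplicate. SI = normal-cell IC50 divided by the matched cancer-cell IC50.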

Data set [5] has as its system PC-3. The data set is described as follows: Cell cycle arrest in human PC-3 cells assessed as increase in cell accumulation at sub-G1 phase at 0.24 uM measured after 3 hrs in presence of antioxidant N-acetyl-L-cysteine by propidium iodide staining based flow cytometry. Format: functional. Put shortly: (§3)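 PC3 cells seeded 1×10^5 per well in 6-well plates, exposed 3 h, with or without 1 mM N-acetyl-L-cysteine pretreatment; vehicle 0.1% DMSO. Harvested with trypsin-EDTA, fixed in 75% ethanol in PBS at 4 °C for 30 min, stained 1 h with RNase (1.5 mg mL^-1) and propidium iodide (90 μg mL^-1); DNA content by flow cytometry. Phase fractions compared with control by ANOVA/Tukey.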

Data set [6] can be described thus: Selectivity index, ratio of IC50 for cytotoxicity against human PNT2 cells to IC50 for cytotoxicity against human PC-3 cells. Format: toxicity, cell-based. As to conditions: PNT2 cells versus PC-3 cells, read-out: Ratio IC50. In outline: as §2
Data set [7] deals with PC-3. The experiment in a line: Induction of morphological changes in human PC-3 cells assessed as cell rounding at 0.24 uM measured after 24 hrs by phase contrast microscopy. Format: functional, cell-based. In outline:
(§4)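 PC3 cells were seeded at 1×10^5 per well in 6-well plates and treated after 24 h, with or without 1 mM N-acetyl-L-cysteine. The same observation field was imaged by phase contrast microscopy at 1, 2, 3, 4 and 24 h. DMSO vehicle served as control.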

For data set [8], the system named is PC-3. The data set is described as follows: Induction of morphological changes in human PC-3 cells assessed as loss of adhesion at 0.24 uM measured after 24 hrs in presence of antioxidant N-acetyl-L-cysteine by phase contrast microscopy. Format: functional, cell-based. Put shortly: as §4
The nature of data set [9]: Cytotoxicity against human MCF-10A cells assessed as reduction in cell viability measured after 48 hrs by CCK-8 assay. Format: toxicity, cell-based. Put shortly:
as §1

Data set [10] concerns PC-3. The data set is described as follows: Cytotoxicity against human PC-3 cells assessed as reduction in cell viability measured after 48 hrs by CCK-8 assay. As to conditions: PC-3, 48 h. It is filed as functional, cell-based. In outline: as §1
The test system of data set [11] is PC-3. The data set is described as follows: Induction of DNA damage in human PC-3 cells assessed as increase in phosphorylated gamma-H2AX expression at 0.24 uM measured after 6 hrs by DAPI staining based confocal laser scanning microscopy. It is filed as functional, cell-based. In outline:
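γ-H2AX immunostaining: PC3 on coverslips (1×10^5 cells), serum-starved 18 h, then treated (methods state 1 h; legend states 6 h); fixed 3.7% formaldehyde, permeabilized 0.25% Triton X-100, blocked 3% albumin, anti-phospho-H2A.X Ser139 (1:500) then Alexa Fluor 488 secondary, DAPI nuclei; confocal, 500 cells per slide, three experiments; UVC 20 min positive control.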

Data set [12] has as its system PC-3. The experiment in a line: Induction of morphological changes in human PC-3 cells assessed as loss of adhesion at 0.24 uM measured after 24 hrs by phase contrast microscopy. It is filed as functional, cell-based. Put shortly: as §4
The subject of data set [13] is PC-3. The data set is described as follows: Induction of morphological changes in human PC-3 cells assessed as cell rounding at 0.24 uM measured after 24 hrs in presence of antioxidant N-acetyl-L-cysteine by phase contrast microscopy. It is filed as functional, cell-based. Put shortly: as §4
Data set [14] in a line: Cytotoxicity against human PNT2 cells assessed as reduction in cell viability measured after 48 hrs by CCK-8 assay. It is filed as toxicity, cell-based. In outline: as §1
Data set [15] has as its system PC-3. The data set is described as follows: Induction of morphological changes in human PC-3 cells assessed as cell rounding at 0.05 uM measured after 24 hrs in presence of antioxidant N-acetyl-L-cysteine by phase contrast microscopy. Format: functional, cell-based. In outline: as §4
For data set [16], the system named is PC-3. The data set is described as follows: Cell cycle arrest in human PC-3 cells assessed as up regulation of CDKN1A gene expression at 0.05 uM measured after 3 hrs by qPCR analysis. Format: functional, cell-based. Put shortly:
(§5)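 Seeded 1×10^5 cells per well in 6-well plates; PC3 treated 3 h. Total RNA extracted, qPCR; each target normalized to reference gene (β-actin) by efficiency-corrected ΔΔCt (Pfaffl) against a control calibrator sample, efficiencies from amplification profiles. Mean ± SEM of four independent experiments.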
A general note: Quantitative PCR measures a nucleic acid by following its amplification.

In data set [17] the test system is PC-3. The experiment in a line: Cell cycle arrest in human PC-3 cells assessed as reduction in cell accumulation at G0/G1 phase at 0.05 uM measured after 3 hrs by propidium iodide staining based flow cytometry. It is filed as functional. Put shortly:
as §3

Data set [18] concerns PC-3. The data set is described as follows: Cell cycle arrest in human PC-3 cells assessed as down regulation of c-Myc gene expression at 0.05 uM measured after 3 hrs by qPCR analysis. It is filed as functional, cell-based. Put shortly:
as §5

Data set [19] deals with PC-3. The data set is described as follows: Induction of morphological changes in human PC-3 cells assessed as cell rounding at 0.05 uM measured after 24 hrs by phase contrast microscopy. It is filed as functional, cell-based. Put shortly:
as §4

For data set [20], the system named is PC-3. The data set is described as follows: Induction of mitochondrial membrane potential loss in human PC-3 cells at 0.05 uM measured after 30 mins by MitoTracker Red based confocal microscopy. It is filed as functional, cell-based. In outline: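 Confocal imaging of PC3 cells loaded with CellROX Green (2.5 μM) and MitoTracker Red (0.5 μM) for 30 min at 37 °C, then three PBS washes and immediate capture. The MitoTracker dye stains intact mitochondria and diffuses out when membrane potential drops. Vehicle 0.1% DMSO served as negative control and 1 mM H2O2 as positive control.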

The subject of data set [21] is PC-3. The experiment in a line: Cell cycle arrest in human PC-3 cells assessed as reduction in cell accumulation at S phase at 0.05 uM measured after 3 hrs by propidium iodide staining based flow cytometry. It is filed as functional. In outline:
as §3

Data set [22] deals with PC-3. The experiment in a line: Induction of morphological changes in human PC-3 cells assessed as loss of adhesion at 0.05 uM measured after 24 hrs in presence of antioxidant N-acetyl-L-cysteine by phase contrast microscopy. Format: functional, cell-based. Put shortly: as §4
Data set [23] concerns PC-3. The experiment in a line: Induction of morphological changes in human PC-3 cells assessed as reduction in cell density at 0.05 uM measured after 24 hrs in presence of antioxidant N-acetyl-L-cysteine by phase contrast microscopy. Format: functional, cell-based. In outline: as §4

Activity calls are given as the source filed them. The calls are words filed in the database; no cut-off is given here.

Consider `COc1cc(/C=C/C(=O)N2CCC=CC2=O)cc(OC)c1OCCCOc1no[n+]([O-])c1S(=O)(=O)c1ccccc1`, for which the IC50 in [1] amounted to 400 nM; in data set [2], 1200 nM; in [10] it was 240 nM. Also, the Activity in data set [3] was 23.5 µM; in [12] it was “Active; Partial Loss Of Adhesion Observed”. For the same compound, the selectivity ratio was 3 in [4] and 75.5 in [6]. The result in [5], in [8] and in [13] was inactive. Further, the outcome in data set [7] and in data set [11] was Active. The IC50 at 48 h in data set [9] was 3500 nM; in data set [14], 17800 nM.
`COc1cc(/C=C/C(=O)N2CCC=CC2=O)cc(OC)c1OCCCCCCCCCCCCOc1no[n+]([O-])c1S(=O)(=O)c1ccccc1`: the IC50 was 120 nM in data set [1], 7900 nM in data set [2] and 50 nM in data set [10]. The outcome in [15], in data set [22] and in data set [23] was inactive. Further, the outcome in [16], in data set [18], in data set [19], in data set [20] and in data set [21] was Active. In addition, the Activity in data set [3] was 23.5 µM; in [17], “Active; Significant Reduction Observed”. The selectivity ratio in data set [4] turned out to be 15.7; in [6] it was 285. Also, the IC50 at 48 h in [9] is 123000 nM; in data set [14], 14100 nM.

For orientation: IC50 means the point on the concentration scale where inhibition reaches its midpoint.

The values above are taken from ChEMBL document CHEMBL6134784, “Furoxan-piplartine hybrids as effective NO donors and ROS inducers in PC3 cancer cells: design, synthesis, and biological evaluation” (RSC Med Chem, 2024).
